Experimental findings from ChEMBL document CHEMBL4130398, “Cyperaceae Species Are Potential Sources of Natural Mammalian Arginase Inhibitors with Positive Effects on Vascular Function” (J Nat Prod, 2017) are described below.

What is called inhibition is how much of the control response was suppressed. The term IC50 denotes the concentration that inhibits the measured activity by half.

For one assay, the species on record is Bos taurus. The assay can be described thus: Inhibition of bovine liver arginase assessed as reduction in urea production at 100 uM using L-arginine as substrate after 60 mins in presence of MnCl2 by alpha-isonitrosopropiophenone reagent based spectrophotometric analysis relative to control. The procedure, abridged: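 Purified bovine liver arginase I (0.025 U/μL in Tris-HCl 50 mM pH 7.5 with 0.1% BSA) with 10 mM MnCl2 cofactor, inhibitor from DMSO stock diluted in water, and L-arginine (0.05 M, pH 9.7). Incubated 60 min at 37 °C. Acid quench, then α-isonitrosopropiophenone at 100 °C for 45 min, A550. Activity relative to solvent control; three experiments in duplicate, mean ± SEM.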

Assay [1] is described as follows: Inhibition of bovine liver arginase assessed as reduction in urea production using L-arginine as substrate after 60 mins in presence of MnCl2 by alpha-isonitrosopropiophenone reagent based spectrophotometric analysis. Further details: species or system Bos taurus. Put shortly: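 Purified bovine liver arginase I with MnCl2 (10 mM) in Tris-HCl pH 7.5/BSA buffer, L-arginine substrate (0.05 M, pH 9.7). Inhibitors from 70 mM DMSO stocks, final 0.1–1000 μM in the well. 60 min at 37 °C, then urea read with α-isonitrosopropiophenone at 550 nm. IC50 taken from semilog plots of inhibition relative to solvent control; three experiments in triplicate, mean ± SEM.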

For `Oc1ccc([C@H]2Oc3cc(O)cc([C@@H]4[C@H](c5cc(O)cc(O)c5)[C@@H](c5ccc(O)cc5)O[C@@H]4c4ccc(O)cc4)c3[C@@H]2c2cc(O)cc3c2[C@@H](c2cc(O)cc(O)c2)[C@H](c2ccc(O)cc2)O3)cc1`, the inhibition in the assay filed under Bos taurus was 80 to 90%. `Oc1ccc([C@H]2c3c(O)cc(O)cc3[C@H]3c4c(cc(O)cc4[C@@H]2O)O[C@H]3c2ccc(O)cc2)cc1`: in the assay listed under Bos taurus, the inhibition was in the range of 80 to 90%. Also, in assay [1], the IC50 worked out at 182 µM. Turning to `Oc1cc(O)cc([C@@H]2c3c(/C=C/c4ccc(O)c(O)c4)cc(O)cc3O[C@H]2c2ccc(O)c(O)c2)c1`, in the assay filed under Bos taurus, the inhibition fell in the range of 80 to 90%. Moreover, in assay [1], the IC50 was 22.6 µM.

Turning to `Oc1ccc(/C=C/c2cc(O)cc3c2[C@H](c2cc(O)cc(O)c2)[C@@H](c2ccc(O)cc2)O3)cc1`, in the assay listed under Bos taurus, the inhibition lay within 80 to 90%. Also, in assay [1], the IC50 worked out at 27.8 µM. As to `N=C(NO)NCC[C@H](N)C(=O)O` [NOR-NOHA], the IC50 in assay [1] turned out to be 1.7 µM. For the molecule `Oc1cc(O)cc([C@@H]2[C@@H](c3ccc(O)c(O)c3)c3cc(O)c(O)cc3[C@@H]3c4c(O)cc(O)cc4[C@@H]4c5c(cc(O)cc5[C@H]32)O[C@H]4c2ccc(O)c(O)c2)c1`, the inhibition in the assay filed under Bos taurus lay within 80 to 90%. Further, the IC50 in assay [1] stood at 12.2 µM. The matching figures for `Oc1ccc([C@H]2Oc3cc(O)cc([C@@H]4[C@H](c5cc(O)cc(O)c5)[C@@H](c5ccc(O)cc5)O[C@@H]4c4ccc(O)cc4)c3[C@@H]2c2cc(O)cc3c2[C@@H](c2cc(O)cc(O)c2)[C@H](c2ccc(O)c(O)c2)O3)cc1`: 80 to 90% and 25.3 µM. Turning to `OC[C@H]1O[C@@H](Oc2cc(/C=C/c3ccc(O)cc3)cc(O[C@@H]3O[C@H](CO)[C@@H](O)[C@H](O)[C@H]3O)c2)[C@H](O)[C@@H](O)[C@@H]1O`, in the assay filed under Bos taurus, the inhibition was 80 to 90%. Regarding `Oc1cc(O)cc(/C=C/c2ccc(O)c(O)c2)c1` [PICEATANNOL], in the assay listed under Bos taurus, the inhibition was 80 to 90%. Besides, the IC50 in assay [1] came to 12.6 µM.
